For 24 molecules, IC50 and Activity results are on record in ChEMBL document CHEMBL1145333, “Low molecular weight activated protein C inhibitors as a potential treatment for hemophilic disorders” (J Med Chem, 2006).

Assay [1] addresses Prothrombin (Homo sapiens, UniProt P00734). Put plainly: Inhibition of human thrombin activity. In outline: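 Thrombin counterscreen using its natural substrate, fibrinogen. Result expressed as an IC50.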
The target in assay [2] is Vitamin K-dependent protein C (Homo sapiens, UniProt P04070). Put plainly: Inhibition of human aPC.
Sequence of Vitamin K-dependent protein C (P04070 43-197 limits assumed): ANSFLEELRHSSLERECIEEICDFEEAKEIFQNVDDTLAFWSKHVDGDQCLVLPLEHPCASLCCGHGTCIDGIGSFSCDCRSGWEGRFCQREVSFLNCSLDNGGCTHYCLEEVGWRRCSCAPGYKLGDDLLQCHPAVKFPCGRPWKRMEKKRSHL
Sequence of Vitamin K-dependent protein C (P04070 212-461 limits assumed): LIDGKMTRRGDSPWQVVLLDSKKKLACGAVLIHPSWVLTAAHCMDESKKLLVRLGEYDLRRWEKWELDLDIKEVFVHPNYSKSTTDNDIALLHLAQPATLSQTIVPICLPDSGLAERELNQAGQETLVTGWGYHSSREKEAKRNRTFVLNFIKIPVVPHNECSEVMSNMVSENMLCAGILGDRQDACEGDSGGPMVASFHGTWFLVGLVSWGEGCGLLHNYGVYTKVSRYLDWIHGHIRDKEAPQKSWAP
Assay [3] is filed under the species Homo sapiens. Put plainly: Increase in thrombin generation in human severe hemophilia A pooled poor platelet plasma at 20 nM relative to control by thrombogram assay.
For assay [4], the species on record is Homo sapiens. Put plainly: Increase in thrombin generation in human moderate hemophilia A pooled poor platelet plasma by thrombogram assay at 20 uM. Conditions: in the assay text read “20 nM” for “20 uM”. The assay is classed as functional. In outline: (§1)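 Calibrated automated thrombogram in human moderate hemophilia A platelet-poor plasma (FVIII < 5%). Thrombin generation triggered via the intrinsic coagulation pathway. Inhibitor incubated in the plasma at 10 and 20 nM alongside a 0 nM control. Read-out is the thrombin generation curve and its peak thrombin level (nM).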

The species entered for assay [5] is Homo sapiens. Put plainly: Increase in thrombin generation in human moderate hemophilia A platelet poor plasma by thrombogram assay at 10 uM. The assay is classed as functional. Conditions: in the assay text read “10 nM” for “10 uM”. In outline: as §1

On to `N=C(N)c1ccc(CNC(=O)C2(NC(=O)C3(NCC(=O)O)CCCC3)Cc3ccccc3C2)cc1`, for which the half-inhibitory concentration (IC50) in assay [1] came to 4.4 µM; in assay [2] it was 53 µM.
In the same order, the values of `COc1cc2c(cc1OC)CC(NC(=O)[C@H](NCC(=O)O)C(C)C)(C(=O)NCc1ccc(C(=N)N)cc1)C2` are over 33 µM and 10.9 µM.
Regarding `CC(C)(NCC(=O)O)C(=O)NC1(C(=O)NCc2ccc(C(=N)N)cc2)Cc2ccccc2C1`, the results for the IC50 in assay [1] and in assay [2] were over 300 µM and 44 µM, respectively.
For `CC(C)[C@@H](NCC(=O)O)C(=O)NC1(C(=O)NCc2ccc(C(=N)N)cc2)Cc2cccnc2C1` (single isomer, unassigned; diastereomer 2), in that order: 300 µM and 1.14 µM.
For the molecule `CC(C)[C@@H](NCC(=O)O)C(=O)NC1(C(=O)NCc2ccc(C(=N)N)cc2)Cc2cccc3cccc(c23)C1`, the IC50 in assay [1] is over 300 µM; in assay [2] it was 0.43 µM.
Molecule `CC(C)[C@@H](NCC(=O)O)C(=O)N[C@H](C(=O)NCc1ccc(C(=N)N)cc1)C(c1ccccc1)c1ccccc1` gave an IC50 in assay [2] of over 33 µM.
As for `CC(C)[C@@H](NCC(=O)O)C(=O)NC1(C(=O)NCc2ccc(C(=N)N)cc2)Cc2cc3ccccc3cc2C1`, the results for the IC50 in assay [1] and in assay [2] were over 300 µM and 9.28 µM, respectively.
For `CC(C)[C@@H](NCC(=O)O)C(=O)NC1(C(=O)NCc2ccc(C(=N)N)cc2)Cc2ccc3ccccc3c2C1` (some centres undefined), in that order: 0.77 µM and 0.25 µM.
For `N=C(N)c1ccc(CNC(=O)C2(NC(=O)[C@@H](NCC(=O)O)C3CCCCC3)Cc3ccccc3C2)cc1`, in that order: over 33 µM and over 33 µM.
In the same order, the values of `C[C@@H](NCC(=O)O)C(=O)NC1(C(=O)NCc2ccc(C(=N)N)cc2)Cc2ccccc2C1` are 33 µM and 9.08 µM.
For the molecule `CC(C)C[C@@H](NCC(=O)O)C(=O)NC1(C(=O)NCc2ccc(C(=N)N)cc2)Cc2ccccc2C1`, the IC50 is over 33 µM in assay [1] and 0.75 µM in assay [2].
For `N=C(N)c1ccc(CNC(=O)C2(NC(=O)CNCC(=O)O)Cc3ccccc3C2)cc1`, in that order: 100 µM and over 33 µM.
In the same order, the values of `CC(C)[C@@H](NCC(=O)O)C(=O)N[C@@H](Cc1ccccc1)C(=O)NCc1ccc(C(=N)N)cc1` are 13.3 µM and 0.71 µM.
For `CC[C@@H](NCC(=O)O)C(=O)NC1(C(=O)NCc2ccc(C(=N)N)cc2)Cc2ccccc2C1`, in that order: 300 µM and 2.04 µM.
Regarding `N=C(N)c1ccc(CNC(=O)C2(NC(=O)[C@@H](CC3CCCCC3)NCC(=O)O)Cc3ccccc3C2)cc1`, the IC50 was found to be 1.25 µM in assay [1] and 0.1 µM in assay [2].
In the same order, the values of `CC(C)[C@@H](NCC(=O)O)C(=O)NC1(C(=O)NCc2ccc(C(=N)N)cc2)Cc2ccncc2C1` (some centres undefined) are 100 µM and 1.7 µM.
In the same order, the values of `N=C(N)c1ccc(CNC(=O)C2(NC(=O)[C@@H](Cc3ccccc3)NCC(=O)O)Cc3ccccc3C2)cc1` are 10 µM and 11.3 µM.
For `CC(C)[C@@H](NCC(=O)O)C(=O)N[C@H](C(=O)NCc1ccc(C(=N)N)cc1)C1Cc2ccccc2C1`, in that order: over 33 µM and 0.35 µM.
Turning to `CCC(C)[C@@H](NCC(=O)O)C(=O)NC1(C(=O)NCc2ccc(C(=N)N)cc2)Cc2ccccc2C1` (some centres undefined), the IC50 was found to be 85 µM in assay [1] and 1.12 µM in assay [2].
In the same order, the values of `CC(C)[C@@H](NCC(=O)O)C(=O)NC1(C(=O)NCc2ccc(C(=N)N)cc2)Cc2ccccc2-c2ccccc2C1` are over 300 µM and 12.7 µM.
As to `N=C(N)c1ccc(CNC(=O)C2(NC(=O)[C@H](NCC(=O)O)C3CCCCC3)Cc3ccccc3C2)cc1`, the figures for the Activity in assay [3], in assay [4] and in assay [5] were 201 nM, 160 nM and 160 nM, respectively. Further, the IC50 in assay [1] worked out at 47 µM.
For the molecule `CC(C)[C@@H](NCC(=O)O)C(=O)NC1(C(=O)NCc2ccc(C(=N)N)cc2)Cc2ccccc2C1`, the concentration for half-maximal inhibition (IC50) was over 300 µM in assay [1] and 0.8 µM in assay [2].
`CC(C)(C)[C@@H](NCC(=O)O)C(=O)NC1(C(=O)NCc2ccc(C(=N)N)cc2)Cc2ccccc2C1`: the IC50 in assay [1] was 300 µM; in assay [2], 3.83 µM.
For `CC(C)[C@@H](NCC(=O)O)C(=O)NC1(C(=O)NCc2ccc(C(=N)N)cc2)Cc2cccnc2C1` (single isomer, unassigned; diastereomer 1), in that order: 300 µM and 1.07 µM.
